Bioassay records (PubChem)
CSC inhib – cancer stem cell viability inhibitors, primary screen, luminescence. cancer stem cell-like cells viability. inhibition, % at 7.5 µM. actives 1.1% (n = 300,000); in the data active = inhibition above about 75%; tested in HMLE shEcad cells
SKKanGAS inh – S. pyogenes SKKanGAS growth inhibitors in kanamycin, primary screen, streptokinase expression inhibitor project, SKKanGAS strain, BacTiter-Glo luminescence; 6 h; inhibition, % at 7.5 µM; actives 1.3% (n = 300,000);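 active = mean replicate score, as percent of positive control median, at least 50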;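 also: strain carries kanamycin resistance gene driven by streptokinase promoter and grows in 40 µg/ml kanamycin; loss of luminescence reflects streptokinase promoter inhibition or plain growth inhibition; 0% = median of DMSO wells and 100% = positive control at its reference dose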
Calb FLC – C. albicans growth inhibition with fluconazole, primary screen, CaCi-2 strain, Alamar Blue fluorescence. growth inhibition, % (test concentration not listed). actives 0.57% (n = 300,000). C. albicans CaCi-2 (fluconazole-resistant clinical isolate) + fluconazole, 48 h;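 active = growth inhibition above about 58% in most replicates, limit read from the data, passing the limit was not always enough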;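 also: all wells also contain fluconazole at 8 µg/ml as a sub-toxic cotreatment; 0% = median of DMSO wells and 100% = median of geldanamycin control wells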
Beta cell apopt – inhibitors of cytokine-induced beta cell apoptosis, primary screen, luminescence; INS-1E cytokine-induced death, ATP luminescence, 48 h; percent of positive-control rescue, neutral wells zero; actives 0.8% (n = 300,000); AID 435005, 2010; protection from apoptosis, % (test concentration not listed);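 active = Every replicate reaches about 75%, or at least half do and their mean reaches it too, limit read from the data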;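 also: 0% = cytokine-treated negative control wells and 100% = positive control rescue; higher means more ATP so stronger rescue from cytokine killing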
Mdm2-MdmX inh – inhibitors of human Mdm2-MdmX association, primary screen, cell-based, luminescence, split luciferase, SaOS-2, uHTS | actives 3% (n = 330,000) | inhibition, % at 8 µM | Protein Mdm4 (Homo sapiens) + E3 ubiquitin-protein ligase Mdm2 (Homo sapiens), … | AID 485346, 2010 | SaOS-2 split-luciferase Mdm2/MdmX complementation;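 active = inhibition of at least 50% at 8 µM in the primary screen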
Target sequence (O15151 whole entry, looked up): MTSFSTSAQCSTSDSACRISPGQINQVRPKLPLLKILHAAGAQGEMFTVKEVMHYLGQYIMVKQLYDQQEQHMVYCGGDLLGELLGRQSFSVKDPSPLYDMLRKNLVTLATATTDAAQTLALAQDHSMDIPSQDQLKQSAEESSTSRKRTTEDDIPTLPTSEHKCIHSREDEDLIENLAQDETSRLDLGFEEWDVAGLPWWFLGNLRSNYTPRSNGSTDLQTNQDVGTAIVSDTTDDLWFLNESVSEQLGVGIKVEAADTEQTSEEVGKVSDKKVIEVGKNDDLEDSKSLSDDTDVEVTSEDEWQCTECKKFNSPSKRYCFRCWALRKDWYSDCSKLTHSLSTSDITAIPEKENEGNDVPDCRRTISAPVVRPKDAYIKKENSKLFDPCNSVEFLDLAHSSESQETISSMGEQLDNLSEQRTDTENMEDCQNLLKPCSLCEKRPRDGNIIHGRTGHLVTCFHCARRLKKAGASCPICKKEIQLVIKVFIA
Target sequence (Q00987 whole entry, looked up): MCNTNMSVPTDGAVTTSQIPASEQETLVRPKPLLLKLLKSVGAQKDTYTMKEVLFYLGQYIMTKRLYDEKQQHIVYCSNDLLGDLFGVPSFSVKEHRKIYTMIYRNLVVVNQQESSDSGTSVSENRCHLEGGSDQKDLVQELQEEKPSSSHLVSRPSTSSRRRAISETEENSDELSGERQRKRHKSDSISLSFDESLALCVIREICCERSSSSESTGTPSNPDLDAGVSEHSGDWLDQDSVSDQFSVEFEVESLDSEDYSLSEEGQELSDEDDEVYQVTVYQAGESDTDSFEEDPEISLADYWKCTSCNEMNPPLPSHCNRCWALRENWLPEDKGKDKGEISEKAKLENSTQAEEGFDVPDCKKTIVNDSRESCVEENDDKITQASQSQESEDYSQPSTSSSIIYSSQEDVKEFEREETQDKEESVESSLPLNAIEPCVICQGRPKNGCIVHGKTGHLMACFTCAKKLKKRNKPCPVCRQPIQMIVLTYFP
T cruzi inh – inhibitors of intracellular T. cruzi growth, primary screen, luminescence, NIH3T3 host cells. T. cruzi beta-gal in NIH3T3, 90 h. inhibition, % (test concentration not listed). actives 1.4% (n = 300,000). AID 1885, 2009;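 active = mean inhibition across valid replicates above about 55%, limit read from the data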;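 also: signal also drops with host cell toxicity which is not excluded here; 0% = plate median of DMSO wells and 100% = zero luminescence signal; higher percent means less beta-gal luminescence so fewer parasites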
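Incubation – ≥90 h infection period, 3 h prior cell attachment · System – NIH/3T3 fibroblasts plus reporter T. cruzi · Doses – compound pinned at 50 nL/well, DMSO · Read-out basis – percent inhibition of parasite-derived β-gal signal · Signal – luminescent β-galactosidase signal after 60 min lysis · Also added – 5000 T. cruzi trypomastigotes/well · Medium – Low-serum DMEM with 2% FBS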
Mdm2-MdmX conf – Mdm2-MdmX complex disruptors, retested hits, confirmation, luminescence, single concentration; shares compounds with Mdm2-MdmX inh; Mdm2-MdmX binding, luminescent assay; inhibition, % at 8 µM; actives 55% (n = 10,000); AID 489028, 2010; in the data active = inhibition above about 40%
FLuc counter – full-length luciferase signal inhibition, confirmation, counter-screen for Mdm2/MdmX interaction inhibitor project, cell-based, single concentration, SaOS-2 | shares compounds with Mdm2-MdmX inh | SaOS-2 full-length luciferase counterscreen, luminescence | inhibition, % at 8 µM | actives 77% (n = 6,200);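 active = mean inhibition at 8 µM reaching about 37%, which flags the compound as non-specific, limit read from the data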;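 also: p53-null SaOS-2 cells with luciferase driven by a doxycycline-inducible promoter; compound on cells about two nights before reading with doxycycline added after day one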
* marks the source's active call; other numbers are inactive results; ? = inconclusive; . = no result given. Rows were chosen to be rich in hits. Some 5.7% of all compounds tested hit in one or more screens of this group.

SMILES | CSC inhib | SKKanGAS inh | Calb FLC | Beta cell apopt | Mdm2-MdmX inh | T cruzi inh | Mdm2-MdmX conf | FLuc counter
CC(=O)/C(=N\Nc1ccccc1)Oc1ccc(Br)cc1 | 0 | 0 | 20 | -1 | 14 | 27 | . | .
O=C(COC(=O)c1nc(Cl)ccc1Cl)NCc1cccs1 | 0 | -1 | -1 | 0 | 19 | -5 | . | .
CC(C)Sc1cc(N2CCCC2)nc(-c2ccccc2Cl)n1 | 9 | -11 | 13 | 1 | -16 | 20 | . | .
O=C1C2C(c3ccccc3)CC=CC2[C@H](c2ccc3ccccc3c2)N1Cc1ccccc1 (some centres not stated) | 56 | 24 | 0 | 10 | 57* | 16 | 30 | .
Cc1cc(=O)n2nc(N3CCCC(C(=O)NCc4ccccc4Cl)C3)sc2n1 (configuration not stated) | 4 | 3 | -7 | -1 | 23 | -17 | . | .
Cc1ccccc1CN1[C@@H](C(C)C)COCCS1(=O)=O | -5 | 9 | -7 | -3 | 21 | 1 | . | .
Cc1ccccc1C(=O)NC(=S)Nc1ccc(Oc2ccc(Cl)cc2)cc1 | 65 | 19 | 23 | 1 | 26 | 20 | . | .
Cc1ccc(NC(=O)c2cc(-c3cccs3)nc3ccccc23)nc1 | 19 | 0 | 0 | 4 | 22 | -6 | . | .
C/C(=N\NC(=O)CNC(=O)c1cccs1)c1ccc(Cl)c(Cl)c1 | -10 | 2 | 13 | -1 | -7 | 16 | . | .
CCOc1ccc(C(=O)N2CCN(Cc3ccccc3)CC2)cc1OCC | . | 3 | 21 | . | 5 | 11 | . | .
COc1ccccc1C(=O)N(CCC1CCCN1C)c1nc2ccccc2s1 (configuration not stated) | 9 | 3 | -17 | 4 | 82* | 50 | 79* | 106*
CN(Cc1cccnc1)C(=O)c1cc(S(=O)(=O)Nc2ccccc2F)ccc1Cl | . | . | . | . | 12 | . | . | .
CC1(C)Cc2c(c(N3CCOCC3)nc3sc4c(NCc5ccccc5)nnnc4c23)CS1 | 8 | 14 | -8 | 8 | 94* | 62* | 6 | .
COc1ccc(C(=O)NC(=S)NNC(=O)[C@H]2C[C@@H]2c2ccccc2)cc1OC | 29 | 102* | -2 | 18 | 62* | -11 | 20 | .
S=c1[nH]nc(-c2ccc(Cl)cc2)n1/N=C/c1ccco1 | 9 | -1 | 45 | -16 | -7 | -7 | . | .
Cc1cc(C)c2nc(SCC(=O)Nc3cc(C)on3)c(C#N)cc2c1 | -9 | -10 | 2 | 6 | 58* | -19 | 8 | .
C=C(C(=O)Oc1ccccc1C(C)(C)C)c1ccccc1 | 103* | . | . | 7 | 96* | . | 49* | 34
O=C(Nc1cccc(-c2ccc(N3CCCCC3)nn2)c1)C(F)(F)F | 32 | -4 | 0 | 24 | 60* | 2 | 45* | 74*
COc1ccc(NC(=O)COC(=O)CCC2CCCCC2)cc1 | -11 | . | . | -4 | 21 | . | . | .
COc1ccccc1N(Cc1ccccc1)S(=O)(=O)c1cccc(C(=O)NC2CC(C)(C)NC(C)(C)C2)c1 | 17 | -3 | 2 | 13 | 97* | 53 | 64* | 72*
N/C(Cc1ccc([N+](=O)[O-])cc1)=N\OC(=O)c1ccccc1Br | 2 | 1 | -14 | 3 | 60* | 13 | 30 | .
Cc1ccc(C(=O)OCC(=O)N2CCNC2=O)c(C)c1 | . | . | . | . | -10 | . | . | .
O=C(CNC(=O)c1ccccc1O)N/N=C/c1cc(Br)ccc1OC(=O)/C=C/c1ccco1 | -2 | -4 | -16 | 89* | 51* | ? | 70* | 41*
CC1(C)S[C@@H]2[C@H](NC(=O)C(C(=O)O)c3ccccc3)C(=O)N2[C@H]1C(=O)O (some centres not stated) | . | . | . | . | 12 | . | . | .
CNc1cc(C)c(C#N)c2nc3ccccc3n12 | -1 | 20 | -9 | 10 | -10 | -2 | . | .
SMILES | CSC inhib | SKKanGAS inh | Calb FLC | Beta cell apopt | Mdm2-MdmX inh | T cruzi inh | Mdm2-MdmX conf | FLuc counter
O=C(Cn1nc(-c2ccccc2)ccc1=O)Nc1ccc(NC(=O)c2ccccn2)cc1 | 6 | -3 | -7 | 15 | 83* | 2 | 19 | .
C=CCNC(=O)c1cc2c(=O)n3ccccc3nc2s1 | 3 | 3 | 14 | 9 | 6 | 12 | . | .
COc1ccc(NS(=O)(=O)c2cccs2)cn1 | -7 | 7 | -23 | -6 | 79* | -10 | 12 | .
COc1ccc(Nc2nc(C)cc(-c3cc(-c4ccccc4)on3)n2)cc1 | -5 | 1 | 9 | -6 | 68* | -3 | 50* | 83*
CC(C)(C)OC(=O)[C@H](Cc1ccccc1)NC(=O)c1nc[nH]c1C(=O)N1CCN(C(=O)OC(C)(C)C)CC1 | 18 | 3 | 9 | -3 | 74* | 22 | 27 | .
O=C(COc1c(Br)cc(Br)c2cccnc12)N1CCCCC1 | -1 | 5 | 1 | -1 | 6 | 12 | . | .
COc1ccc(S(=O)(=O)Nc2ccccc2C(=O)N2CCCCC2)cc1C | 4 | 0 | -7 | 0 | 30 | 9 | . | .
COC(=O)c1[nH]c2ccc(Br)cc2c1NC(=O)CN1CCCc2ccccc21 | -11 | 29 | 3 | 0 | 53* | 29 | 26 | .
COc1cc(Br)cc(/C=C/c2ccc3cccc(O)c3n2)c1OC | 52 | 93* | -8 | 16 | 65* | 48 | 26 | .
Cc1c(C=O)c(C=O)c(C)n1Cc1ccccc1 | 44 | -4 | 7 | . | 86* | -19 | 86* | 31
O=C(NCc1ccncc1)c1cccc(S(=O)(=O)NCc2ccccc2)c1 | -19 | -11 | 0 | -2 | 27 | -2 | . | .
O=Cc1cc2ccccc2nc1SCc1ccc(Cl)c(Cl)c1 | 94* | 45 | -7 | 57 | 64* | 4 | 62* | 86*
Oc1cccc(Nc2nc(NCC3CCCO3)c3ccccc3n2)c1 (configuration not stated) | 7 | 10 | 21 | . | 38 | 52 | . | .
C=CCn1c(=NC(=O)c2cc(Cl)sc2Cl)sc2cc(S(N)(=O)=O)ccc21 | 24 | 7 | 10 | 10 | 33 | 28 | . | .
O=C(Nc1ccc(F)cc1)Nc1cc(OCC(F)(F)F)cc(OCC(F)(F)F)c1 | 51 | 78* | -1 | 106* | 89* | 44 | 90* | 52*
Cc1cc(C)cc(SCc2noc(C(=O)NCCN(C)C)c2C(=O)NCCN(C)C)c1 | 25 | -1 | -9 | 8 | 89* | 50 | 47* | 49*
